23 compounds from BindingDB's records for doi:10.1016/j.ejmech.2016.09.032 (China Pharmaceutical University, 2017) can be followed below.

Structures are written as SMILES.

Assay [1] has as its target T1, Integrin alpha-IIb/beta-3 (Homo sapiens, UniProt P08514+P05106). The assay is described as follows: Antagonist activity at GP2b/GP3a receptor in human platelet rich plasma assessed as inhibition of ADP-induced platelet aggregation preincubated for 1 min followed by ADP addition by aggregometric method. The method, boiled down: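 Human PRP from apheresis platelets, PPP from centrifugation at 3000r/min for 10 min used as reference. Compound in saline or 0.2% aqueous DMSO added to PRP, incubated 1 min, then ADP 20 μM (per table footnotes; methods list 10 μM) added. Light transmission aggregometry at 37°C, maximal aggregation vs PPP. Inhibition relative to control aggregation ratio. IC50 from at least four concentrations.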

Assay [2] deals with T1, Integrin alpha-IIb/beta-3. The assay is described as follows: Antagonist activity at GP2b/GP3a receptor in human platelet rich plasma assessed as inhibition of U46619-induced platelet aggregation preincubated for 1 min […] by aggregometric method. The method, boiled down: (§1)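 Aggregometry at 37°C in human apheresis PRP, PPP as reference. Compound in saline or 0.2% aqueous DMSO preincubated 1 min before inducer: collagen 1 μg/ml, thrombin 0.26 U/ml or U46619 2 μM (figure and table values; methods state 9 μg/ml, 1 U/ml, 6 μM). Percent inhibition vs control. IC50 from at least four concentrations, means of two to three dose-response curves.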

Assay [3] deals with T1, Integrin alpha-IIb/beta-3. The assay is described as follows: Antagonist activity at GP2b/GP3a receptor in human platelet rich plasma assessed as inhibition of collagen-induced platelet aggregation preincubated for 1 min […] by aggregometric method. The method, boiled down:
as §1

The target in assay [4] is T1, Integrin alpha-IIb/beta-3. The assay is described as follows: Antagonist activity at GP2b/GP3a receptor in human platelet rich plasma assessed as inhibition of thrombin-induced platelet aggregation preincubated for 1 min […] by aggregometric method. Put shortly: as §1

T1 sequence (P05106 27-788 limits assumed): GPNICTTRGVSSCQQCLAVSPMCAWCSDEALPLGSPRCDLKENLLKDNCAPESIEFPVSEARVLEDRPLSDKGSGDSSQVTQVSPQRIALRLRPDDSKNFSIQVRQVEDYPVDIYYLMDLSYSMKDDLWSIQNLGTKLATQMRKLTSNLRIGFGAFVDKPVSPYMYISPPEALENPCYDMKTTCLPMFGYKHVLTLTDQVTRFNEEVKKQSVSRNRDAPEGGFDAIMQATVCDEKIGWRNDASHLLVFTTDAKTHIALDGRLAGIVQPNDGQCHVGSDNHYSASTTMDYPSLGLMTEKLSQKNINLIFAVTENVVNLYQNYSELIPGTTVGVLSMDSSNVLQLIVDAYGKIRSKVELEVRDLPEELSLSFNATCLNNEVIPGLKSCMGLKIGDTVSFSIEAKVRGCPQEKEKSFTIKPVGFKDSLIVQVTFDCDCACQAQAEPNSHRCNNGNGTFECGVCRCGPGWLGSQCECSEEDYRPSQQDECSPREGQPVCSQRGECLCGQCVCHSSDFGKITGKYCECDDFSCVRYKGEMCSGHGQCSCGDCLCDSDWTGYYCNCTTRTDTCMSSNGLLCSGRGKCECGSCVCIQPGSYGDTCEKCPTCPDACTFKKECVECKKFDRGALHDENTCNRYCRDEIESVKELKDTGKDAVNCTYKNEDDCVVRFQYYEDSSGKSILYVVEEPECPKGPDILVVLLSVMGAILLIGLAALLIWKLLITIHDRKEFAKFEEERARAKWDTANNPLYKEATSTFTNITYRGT
T1 sequence (P08514 32-887 limits assumed): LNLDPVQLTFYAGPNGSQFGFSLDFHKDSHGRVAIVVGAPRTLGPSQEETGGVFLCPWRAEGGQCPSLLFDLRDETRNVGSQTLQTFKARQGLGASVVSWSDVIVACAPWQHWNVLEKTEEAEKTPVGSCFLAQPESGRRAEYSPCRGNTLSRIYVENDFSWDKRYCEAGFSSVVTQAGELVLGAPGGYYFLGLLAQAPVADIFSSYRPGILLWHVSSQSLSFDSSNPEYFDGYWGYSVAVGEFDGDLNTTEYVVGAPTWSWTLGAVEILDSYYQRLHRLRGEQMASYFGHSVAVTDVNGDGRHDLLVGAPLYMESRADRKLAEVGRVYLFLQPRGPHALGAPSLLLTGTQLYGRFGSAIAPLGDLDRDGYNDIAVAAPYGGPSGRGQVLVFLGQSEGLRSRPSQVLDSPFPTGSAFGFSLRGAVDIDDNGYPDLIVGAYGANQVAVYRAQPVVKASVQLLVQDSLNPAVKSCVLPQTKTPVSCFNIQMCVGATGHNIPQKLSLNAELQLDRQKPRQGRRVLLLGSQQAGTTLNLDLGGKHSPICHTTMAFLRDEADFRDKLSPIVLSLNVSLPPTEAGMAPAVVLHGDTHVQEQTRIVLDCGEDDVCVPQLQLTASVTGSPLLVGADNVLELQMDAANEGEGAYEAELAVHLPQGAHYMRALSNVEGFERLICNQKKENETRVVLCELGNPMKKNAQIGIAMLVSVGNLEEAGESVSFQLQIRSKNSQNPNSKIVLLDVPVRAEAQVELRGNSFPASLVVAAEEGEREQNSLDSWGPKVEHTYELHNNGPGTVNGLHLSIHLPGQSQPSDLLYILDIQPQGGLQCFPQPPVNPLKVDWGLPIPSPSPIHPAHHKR
T1 sequence (P08514 891-1039 limits assumed): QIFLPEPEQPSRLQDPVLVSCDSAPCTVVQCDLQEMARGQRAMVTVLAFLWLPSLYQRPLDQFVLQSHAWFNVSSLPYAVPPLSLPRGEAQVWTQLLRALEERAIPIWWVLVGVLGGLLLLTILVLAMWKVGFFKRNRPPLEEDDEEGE

As a reminder, the IC50 is the concentration that inhibits the measured activity by half. Take `CCCC(=O)NC(Cc1ccc2cc(OCCCN3CCNCC3)ccc2c1)C(=O)O` (centres undefined): in assay [1], the IC50 was 5.4 µM.

Consider `O=C(O)C(Cc1ccc2cc(OCCCN3CCNCC3)ccc2c1)NS(=O)(=O)c1ccccc1` (centres undefined), for which the IC50 in assay [2] amounted to 1.01 µM; in assay [1] it was 0.18 µM; in assay [3] it was 1.32 µM; in assay [4], 0.53 µM.

As to `N=C(N)c1ccc(COc2ccc3cc(CC(NC(=O)c4ccc([N+](=O)[O-])cc4)C(=O)O)ccc3c2)cc1` (centres undefined), the IC50 in assay [1] was 2.1 µM.

In the case of `O=C(NC(Cc1ccc2cc(OCCCN3CCNCC3)ccc2c1)C(=O)O)c1cc(Cl)cc(Cl)c1` (centres undefined), the IC50 in assay [1] was found to be 24.6 µM.

For `O=C(O)C(Cc1ccc2cc(OCCCN3CCNCC3)ccc2c1)NS(=O)(=O)c1ccc([N+](=O)[O-])cc1` (centres undefined), in assay [1], the IC50 is 0.2 µM.

Turning to `O=C(NC(Cc1ccc2cc(OCCCN3CCNCC3)ccc2c1)C(=O)O)c1ccc([N+](=O)[O-])cc1` (centres undefined), in assay [1], the IC50 stood at 3.4 µM.

`O=C(O)C(Cc1ccc2cc(OCCN3CCNCC3)ccc2c1)NS(=O)(=O)c1ccc(Br)cc1` (centres undefined): in assay [1], the IC50 amounted to 12.8 µM.

With `N=C(N)c1ccc(COc2ccc3cc(CC(NS(=O)(=O)c4ccccc4)C(=O)O)ccc3c2)cc1` (centres undefined), the IC50 was determined as 23.6 µM in assay [2], 0.84 µM in assay [1], 27.7 µM in assay [3] and 22.9 µM in assay [4].

For the compound `CCCCS(=O)(=O)NC(Cc1ccc2cc(OCc3ccc(C(=N)N)cc3)ccc2c1)C(=O)O` (centres undefined), the IC50 in assay [1] amounted to 3.29 µM.

Consider `Cc1ccc(S(=O)(=O)NC(Cc2ccc3cc(OCc4ccc(C(=N)N)cc4)ccc3c2)C(=O)O)cc1` (centres undefined), for which the IC50 in assay [1] amounted to 4.01 µM.

Regarding `COc1ccc(S(=O)(=O)NC(Cc2ccc3cc(OCCCN4CCNCC4)ccc3c2)C(=O)O)cc1` (centres undefined), the IC50 in assay [1] worked out at 1.65 µM.

On to `O=C(O)C(Cc1ccc2cc(OCCCN3CCNCC3)ccc2c1)NS(=O)(=O)c1ccc(F)cc1` (centres undefined), for which the IC50 in assay [1] came out at 0.28 µM.

For the compound `COc1ccc(C(=O)NC(Cc2ccc3cc(OCCCN4CCNCC4)ccc3c2)C(=O)O)cc1` (centres undefined), in assay [1], the IC50 was determined as 12.7 µM.

With `O=C(NC(Cc1ccc2cc(OCCCN3CCNCC3)ccc2c1)C(=O)O)c1cccc(F)c1` (centres undefined), in assay [1], the IC50 came to 6.38 µM.

`O=C(NC(Cc1ccc2cc(OCCCN3CCNCC3)ccc2c1)C(=O)O)c1ccccc1` (centres undefined): the IC50 in assay [1] came to 7.9 µM.

As for `O=C(O)C(Cc1ccc2cc(OCCC3CCNCC3)ccc2c1)NS(=O)(=O)c1ccc(Br)cc1` (centres undefined), in assay [1], the IC50 is greater than 100 µM.

`O=C(O)C(Cc1ccc2cc(OCCCC3CCNCC3)ccc2c1)NS(=O)(=O)c1ccc(Br)cc1` (centres undefined): in assay [1], the IC50 was greater than 100 µM.

For the compound `CCCCS(=O)(=O)NC(Cc1ccc2cc(OCCCN3CCNCC3)ccc2c1)C(=O)O` (centres undefined), in assay [1], the IC50 worked out at 0.52 µM.

For the compound `O=C(O)C(Cc1ccc2cc(OCCCCN3CCNCC3)ccc2c1)NS(=O)(=O)c1ccc(Br)cc1` (centres undefined), the IC50 in assay [1] came out at 18.8 µM.

`O=C(O)C(Cc1ccc2cc(OCCCN3CCNCC3)ccc2c1)NS(=O)(=O)c1ccc(Br)cc1` (centres undefined): the IC50 in assay [1] was found to be 0.37 µM.

With `CCCC(=O)NC(Cc1ccc2cc(OCc3ccc(C(=N)N)cc3)ccc2c1)C(=O)O` (centres undefined), the IC50 in assay [1] is 1.08 µM.

With `O=C(O)C(Cc1ccc2cc(OCC3CCNCC3)ccc2c1)NS(=O)(=O)c1ccc(Br)cc1` (centres undefined), in assay [1], the IC50 was greater than 100 µM.

For the compound `O=C(NC(Cc1ccc2cc(OCCCN3CCNCC3)ccc2c1)C(=O)O)c1ccc(F)cc1` (centres undefined), in assay [1], the IC50 turned out to be 7.6 µM.
